From PubChem
E-sel inducer: E-selectin induction in HUVECs, primary screen, imaging, HUVEC, immunofluorescence imaging, single point | normalized: neutral wells 0, TNF-alpha wells 100 | activation, % at 7.58 µM | 260,000 tested, 0.37% active;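 active means mean E-selectin-positive cell signal at least 10% of the positive control, reached in at least 60% of replicates, without over 20% cell loss; inconclusive means no rule given, readout overlaps actives, possibly toxicity-flagged; inactive means the rest, including those meeting only one limit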
Target sequence (P16581 whole entry, looked up): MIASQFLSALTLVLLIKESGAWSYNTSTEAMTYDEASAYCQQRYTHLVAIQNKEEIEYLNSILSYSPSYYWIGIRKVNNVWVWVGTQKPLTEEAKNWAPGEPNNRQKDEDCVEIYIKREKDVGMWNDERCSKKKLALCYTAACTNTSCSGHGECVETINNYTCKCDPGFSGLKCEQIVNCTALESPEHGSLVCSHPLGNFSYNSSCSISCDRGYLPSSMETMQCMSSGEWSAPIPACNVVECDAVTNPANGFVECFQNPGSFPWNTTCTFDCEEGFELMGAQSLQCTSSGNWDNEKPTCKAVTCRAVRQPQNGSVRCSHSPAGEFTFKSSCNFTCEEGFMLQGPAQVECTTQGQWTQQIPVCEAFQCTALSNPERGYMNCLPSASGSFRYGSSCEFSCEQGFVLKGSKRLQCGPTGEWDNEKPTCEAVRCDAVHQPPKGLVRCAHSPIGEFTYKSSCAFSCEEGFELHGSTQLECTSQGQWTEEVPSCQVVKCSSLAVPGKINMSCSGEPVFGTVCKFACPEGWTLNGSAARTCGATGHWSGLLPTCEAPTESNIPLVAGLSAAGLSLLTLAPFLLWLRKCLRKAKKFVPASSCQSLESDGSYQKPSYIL
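Test system: HUVEC; input: 3,000 HUVEC/well; measured by: immunofluorescence imaging; read-out: % PE-positive cells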
SIRT5 block: SIRT5 desuccinylase inhibitors, primary screen, biochemical, fluorescence imaging, single point, set 5 | NAD-dependent protein deacylase sirtuin-5, mitochondrial (Homo sapiens), Q9NXA8 | Purified SirT5, succinyl-peptide AMC, trypsin-coupled fluorescence | AID 652115, 2013 | 330,000 tested, 1.1% active | inhibition, % at 15 µM; in the data active means inhibition above about 15%; inconclusive means no clear call, values can overlap the other calls
DENV2 CPE: inhibitors of DENV2 cytopathic effect, primary screen, cell-based, plate reader, single concentration. 350,000 tested, 1.7% active. CPE inhibition, % at 9.99 µM. AID 651640, 2012. DENV2-infected cells, cytopathic effect rescue; in the data active means CPE inhibition above about 20%, passing the limit was not always enough; inconclusive means no clear call, values can overlap the other calls; tested in BHK-21 cells
A number is an active result; - = inactive; ? = inconclusive; . = not tested or not shown; ! = a repeat was not active. Rows were chosen to be rich in hits. Some 2.8% of all compounds tested hit in one or more screens of this group.

SMILES	E-sel inducer	SIRT5 block	DENV2 CPE
O=C(NCc1ccccc1)C1=C[C@@H](C2CC2)C[C@@H](OCCCCO)O1	-	-	-
Cc1ccc(/C=C2\C(=N)N3N=C(CC(=O)N4CCCCC4)SC3=NC2=O)cc1	.	-	-
COc1ccccc1-c1ccc2c(c1)O[C@@H](CN(C)S(=O)(=O)c1ccc(F)cc1)[C@@H](C)CN([C@H](C)CO)S2(=O)=O	-	20	-
Cc1ccc(S(=O)(=O)N2CCC(C(=O)OCC(=O)N(Cc3ccccc3)C(C)C)CC2)cc1C	-	.	-
C[C@H](CO)N1C[C@H](C)[C@H](CN(C)C(=O)Nc2ccc3c(c2)OCO3)Oc2c(NC(=O)Nc3ccc(C(F)(F)F)cc3)cccc2C1=O	-	.	-
O=C(C[C@H]1CC[C@H]2[C@@H](COC[C@@H](O)CN2Cc2nccs2)O1)NCc1ccc(-c2ccccc2)cc1	-	-	-
C[C@@H]1CN([C@@H](C)CO)C(=O)c2cc(NS(=O)(=O)c3cccs3)ccc2O[C@@H](C)CCCCO[C@H]1CN(C)S(=O)(=O)c1ccc(Cl)cc1	-	-	-
C[C@H](CO)N1C[C@H](C)[C@@H](CN(C)C(=O)Nc2ccc(F)cc2)Oc2ccc(NC(=O)CCN3CCOCC3)cc2C1=O	-	-	-
CC(C)c1cn(CC[C@@H]2CC[C@@H](NC(=O)C3CCOCC3)[C@H](CO)O2)nn1	-	-	-
COc1cc(C(=O)NNc2nc3cc4c(cc3s2)OCO4)cc(OC)c1OC	107.8	-	-
Cc1ccc(S(=O)(=O)Nc2cccc3c2O[C@@H](CN(C)S(=O)(=O)c2cccs2)[C@H](C)CN([C@@H](C)CO)C3=O)cc1	-	-	-
Cc1noc(C)c1NC(=O)NC[C@@H]1CC[C@@H]2[C@@H](CN2Cc2cccc(-c3ccccn3)c2)O1	.	-	?
C[C@H]1CN([C@@H](C)CO)S(=O)(=O)c2ccc(-c3cccc(F)c3)cc2O[C@@H]1CN(C)S(=O)(=O)c1ccc(F)cc1	-	18.2	-
CCn1cc(C(=O)O)c(=O)c2cc(F)c(N3CCN(C)CC3)cc21	.	-	27.9
O=S(=O)(c1ccc(NC(=S)N2CCCCC2)cc1)N1CCCCC1	-	-	-
CC(C)c1ccc(S(=O)(=O)N2CCC(C(=O)NCC3(N(C)C)CCCCC3)CC2)cc1	.	-	-
CN(C)CC(=O)N[C@@H]1C=C[C@@H](CC(=O)NCc2ccc(Cl)cc2)O[C@H]1CO	-	-	-
Cc1ccccc1S(=O)(=O)N[C@@H]1CC[C@H](CCn2cc(-c3ccccc3)nn2)O[C@@H]1CO	-	-	21
C[C@@H]1CN([C@H](C)CO)C(=O)Cc2cc(NC(=O)NC3CCCCC3)ccc2O[C@@H]1CN(C)S(=O)(=O)c1ccccc1	-	-	.
Cc1cccc(OCC(=O)Nc2ccc(N3CCN(C(=O)c4ccccc4)CC3)cc2)c1C	-	-	43
O=C(Nc1ccc(F)cc1)N[C@@H]1C[C@@H]2O[C@@H](CO)CC[C@@H]2O[C@@H]1CCc1ccc(C2=CCCC2)cc1	.	.	-
C[C@@H]1CCCCO[C@@H](CN(C)C(=O)C2CCCCC2)[C@@H](C)CN([C@H](C)CO)C(=O)c2cc(NC(=O)Nc3cccc4ccccc34)ccc2O1	-	-	22.2
O=C(Cc1ccccc1)N1C[C@H]2[C@@H](c3ccccc31)[C@@H](CO)N2C(=O)c1cccc(F)c1	-	-	37
O=C(CN1C(=O)/C(=C\c2cccs2)SC1=S)Nc1cccc(C(=O)O)c1	-	-	-
O=C(C[C@H]1CC[C@@H]2[C@H](COC[C@@H](O)CN2C(=O)c2ccccc2F)O1)NCc1ccc(F)cc1	-	-	37.8
SMILES	E-sel inducer	SIRT5 block	DENV2 CPE
C[C@H](CO)N1C[C@H](C)[C@@H](CN(C)C(=O)c2ccc(N3CCN(C)CC3)cc2)OCc2cn(nn2)CCCC1=O	-	-	-
COCC(=O)N(C)C[C@H]1Oc2cc(-c3ccccc3F)ccc2S(=O)(=O)N([C@@H](C)CO)C[C@H]1C	-	-	-
N#C[C@@H]1[C@H](c2ccc(-c3ccc(F)cc3)cc2)[C@H](CO)N1c1nc(-c2ccccc2)cs1	-	-	-
COc1cccc(NC(=O)N[C@@H]2C=C[C@H](CC(=O)Nc3ccc(-c4ccccc4)cc3)O[C@@H]2CO)c1	-	-	-
C[C@@H]1CN([C@H](C)CO)C(=O)c2cccc(NS(=O)(=O)c3cccs3)c2O[C@H]1CN(C)Cc1ccc(Cl)c(Cl)c1	348.6	-	41.1
CCCNC(=O)C[C@@H]1CC[C@@H]2[C@@H](COc3ccc(NC(=O)NCC)cc3C(=O)N2C)O1	-	-	-
CCOC(=O)[C@]12CCCC=C1N(Cc1cccc3ccccc13)C(=O)[C@H](CC(=O)NCc1ccccc1)C2	.	-	-
O=S(=O)(c1ccc(F)cc1)N1CC[C@@H]2[C@H](CO)Nc3ccc(-c4ccc(F)cc4)cc3[C@@H]21	-	.	-
CC(C)c1cn(CC[C@H]2CC[C@@H](NC(=O)Nc3cc(Cl)cc(Cl)c3)[C@@H](CO)O2)nn1	-	-	-
COc1ccc(-n2c(=S)[nH]c3ccccc3c2=S)cc1	-	-	?
CCOc1ccc(/C=C2\SC(=O)N(CCNC(=O)CN3C(=O)NC4(CCCC4)C3=O)C2=O)cc1OC	-	-	56
Cn1c(=O)c2cc(S(=O)(=O)NC(C(=O)Nc3cccnc3)c3ccccc3)ccc2n(C)c1=O (centres undefined)	-	.	-
COCC(=O)N(C)C[C@H]1[C@H](c2ccccc2)[C@@H](CO)N1C(=O)Cc1ccncc1	-	20.0	-
CCCN(C)C[C@@H]1Oc2ncc(Br)cc2C(=O)N([C@H](C)CO)C[C@H]1C	-	-	-
C[C@@H]1CN([C@@H](C)CO)C(=O)c2cc(NC(=O)NC3CCCCC3)ccc2O[C@@H](C)CCCCO[C@@H]1CN(C)S(=O)(=O)c1cccs1	-	.	-
O=C(CCC(=O)N1CCN(S(=O)(=O)c2ccccc2)CC1)c1ccc(Br)cc1	-	-	-
COc1cccc(NC(=O)Nc2ccc3c(c2)OC[C@H](C)NC[C@@H](C)[C@@H](OC)CN(C)C3=O)c1	-	-	-
